Measurements as given in ChEMBL document CHEMBL1153877, “Lowering of 5-nitroimidazole's mutagenicity: towards optimal antiparasitic pharmacophore” (Eur J Med Chem, 2009).
pIC50: −log10 of the molar value.

Tests used:
[1] = tested on: THP-1; assay: Cytotoxicity against human THP1 cells after 72 hrs by propidium iodide-based flow cytometry; type: cell-based; details: THP-1, 72 h
Summary of the method: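 THP1 monocytes kept in RPMI with 10% foetal calf serum, 25 mM HEPES, 25 mM NaHCO₃ and 1% L-glutamine/penicillin-streptomycin at 37 °C, 6% CO₂. Cells at 10⁵ cells/mL exposed for 72 h to various concentrations from DMSO stocks. Drug-free and 0.5% DMSO final controls run alongside. Living cells counted by propidium iodide flow cytometry.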

[2] = tested on: Salmonella typhimurium; assay: Induction of mutagenicity in Salmonella Typhimurium YG1042 assessed as number of revertant per nmol after 48 hrs; type: toxicity, organism-based; details: salmonella enterica subsp. enterica serovar typhimurium
Summary of the method: (§1)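 YG1042, a TA100 derivative, grown overnight in Nutrient Broth No. 2 with ampicillin and kanamycin. Bacteria preincubated 60 min at 37 °C with shaking with compound in DMSO and 0.1 mL PBS (0.15 M, pH 7.4). Top agar containing histidine/biotin added, then plated on Vogel-Bonner agar. Revertants counted after 48 h. Four doses in triplicate plates; solvent control in quadruplicate. Mutagenic power given as revertants per amount of compound.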

[3] = tested on: Trichomonas vaginalis; assay: Antitrichomonas activity against Trichomonas vaginalis TVR87 after 48 hrs by trypan blue staining; type: functional, organism-based; details: TVR87, 48 h
Summary of the method: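 T. vaginalis TVR87 trophozoites grown in TM 161 medium with 10% heat-inactivated horse serum, used one day after subculture in log phase. Assay at 5 × 10³ trophozoites/mL, triplicate cultures, incubated anaerobically at 37 °C for 48 h with a range of compound concentrations from DMSO stocks. DMSO 0.1% final served as negative control. Viable cells counted by trypan blue.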

[4] = Specificity index, ratio of IC50 for human THP1 cells to IC50 for Trichomonas vaginalis TVR87; parameters: species or system THP-1
Summary of the method: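 Specificity index = IC50 against THP1 cells (72 h, propidium iodide flow cytometry) divided by IC50 against T. vaginalis (48 h, trypan blue).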

[5] = tested on: Salmonella typhimurium; assay: Induction of mutagenicity in Salmonella Typhimurium YG1042 assessed as number of revertant per ug after 48 hrs; type: toxicity, organism-based; details: salmonella enterica subsp. enterica serovar typhimurium; summary of the method: as §1
[6] = tested on: Salmonella typhimurium; assay: Induction of mutagenicity in Salmonella Typhimurium TA100 assessed as number of revertant per nmol after 48 hrs relative to metranidazole; type: toxicity, organism-based; details: salmonella enterica subsp. enterica serovar typhimurium
[7] = tested on: Salmonella typhimurium; assay: Ratio of number of revertant per nmol of drug for Salmonella Typhimurium YG1042 to number of revertant per nmol of drug for Salmonella Typhimurium TA100; type: toxicity, organism-based; details: salmonella enterica subsp. enterica serovar typhimurium
[8] = tested on: Salmonella typhimurium; assay: Induction of mutagenicity in Salmonella Typhimurium TA100 assessed as number of revertant per ug after 48 hrs; type: toxicity, organism-based; details: salmonella enterica subsp. enterica serovar typhimurium
Summary of the method: (§2)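 TA100 grown overnight in Nutrient Broth No. 2 with ampicillin. Bacteria preincubated 60 min at 37 °C with shaking with compound in DMSO and 0.1 mL PBS (0.15 M, pH 7.4). Top agar containing histidine/biotin added, then plated on Vogel-Bonner agar. Revertants counted after 48 h. Four consecutive doses in triplicate plates; solvent control in quadruplicate. Mutagenic power given as revertants per amount of compound.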

[9] = tested on: Salmonella typhimurium; assay: Induction of mutagenicity in Salmonella Typhimurium YG1042 assessed as number of revertant per nmol after 48 hrs relative to metranidazole; type: toxicity, organism-based; details: salmonella enterica subsp. enterica serovar typhimurium
[10] = tested on: Salmonella typhimurium; assay: Induction of mutagenicity in Salmonella Typhimurium TA100 assessed as number of revertant per nmol after 48 hrs; type: toxicity, organism-based; details: salmonella enterica subsp. enterica serovar typhimurium; summary of the method: as §2

SMILES	pIC50 [1]	Activity [2]	pIC50 [3]	Ratio IC50 [4]	Activity [5]	Activity [6]	Ratio [7]	Activity [8]	Activity [9]	Activity [10]
Cn1cnc(CS(=O)(=O)c2ccc(Cl)cc2)c1[N+](=O)[O-]	3.76	52.85	6.80	1101	167.38	5.27	1.2	139.44	0.63	44.03
Cc1nc(CS(=O)(=O)c2ccc(Cl)cc2)c([N+](=O)[O-])n1CCO	3.24	5.3	7.36	13136	14.73	0.27	2.4	6.22	0.06	2.24
Cc1nc(CS(=O)(=O)c2ccc(Cl)cc2)c([N+](=O)[O-])n1C	4.17	8.31	6.04	74	25.21	0.28	3.5	7.15	0.1	2.36
Cn1cncc1[N+](=O)[O-]	< 2.71	197.14	6.20	>3125	1551.06	1.85	12.7	121.79	2.34	15.48
Cc1nc(CS(=O)(=O)c2ccc(Cl)cc2)c([N+](=O)[O-])n1CC(C)O (configuration not stated)	< 3.18	1.39	6.14	>912	3.72	0.1	1.7	2.18	0.02	0.81
Cc1ncc([N+](=O)[O-])n1CC(C)O (configuration not stated) [SECNIDAZOLE]	< 2.87	23.78	6.09	>1666	128.44	0.57	5	25.74	0.28	4.77
Cn1cnc(CS(=O)(=O)c2ccc(Br)cc2)c1[N+](=O)[O-]	< 3.16	59.22	6.40	>1761	164.42	1.78	4	41.41	0.7	14.92
Cc1ncc([N+](=O)[O-])n1CCO [METRONIDAZOLE]	< 2.84		5.56							
Cc1nc(CS(=O)(=O)c2ccc(Br)cc2)c([N+](=O)[O-])n1C	3.49	12.32	6.18	493	32.91	0.79	1.9	17.61	0.15	6.59
Cc1ncc([N+](=O)[O-])n1C [DIMETRIDAZOLE]	< 2.75	222.71	6.15	>2501	1578.04	2.6	10.3	153.8	2.64	21.71
Cn1cnc(CS(=O)(=O)c2ccc(F)cc2)c1[N+](=O)[O-]	< 3.08	47.09	6.48	>2500	157.34	1.26	4.5	35.17	0.56	10.53
Cc1nc(CS(=O)(=O)c2ccccc2)c([N+](=O)[O-])n1C	< 3.07	21.91	6.62	>3525	74.18	0.99	2.7	27.91	0.26	8.24
